# An excerpt weighted towards active compounds, which were near 9% of everything screened.
# M1 antag – antagonists of rat M1 muscarinic receptor; AID 628, 2007; CHO-M1 cells, Fluo-4 calcium, ACh EC80 antagonist mode; stronger effect = lower value; Muscarinic acetylcholine receptor M1 (Rattus norvegicus), P08482; B-score at 10 µM; 64,000 compounds, 3.4% hits;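 active means calcium fluorescence response, raw or row-and-column corrected B-score, differing from the plate sample mean either way at a set confidence level, mostly lower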
# Target sequence (P08482 whole entry, looked up): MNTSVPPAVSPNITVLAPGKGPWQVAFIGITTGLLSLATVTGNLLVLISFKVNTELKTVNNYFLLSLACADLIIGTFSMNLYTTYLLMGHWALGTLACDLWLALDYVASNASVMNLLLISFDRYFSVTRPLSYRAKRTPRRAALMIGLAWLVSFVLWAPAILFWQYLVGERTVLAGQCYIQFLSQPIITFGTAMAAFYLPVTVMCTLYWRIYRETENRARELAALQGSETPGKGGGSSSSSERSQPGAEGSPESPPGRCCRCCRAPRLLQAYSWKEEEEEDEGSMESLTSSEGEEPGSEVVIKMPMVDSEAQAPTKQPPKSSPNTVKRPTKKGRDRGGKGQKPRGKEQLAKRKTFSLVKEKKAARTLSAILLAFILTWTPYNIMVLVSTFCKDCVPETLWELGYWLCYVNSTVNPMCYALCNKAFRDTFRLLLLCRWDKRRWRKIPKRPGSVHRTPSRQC
# D1 allo mod – D1 CRE-luciferase signal change, two-sided – cell-based, HEK293 D1, dopamine EC30, D1 allosteric modulator project, primary screen. AID 641, 2007. D(1A) dopamine receptor (Homo sapiens), P21728. dopamine EC30 potentiation; actives deviate in either direction. B-score at 10 µM. 58,000 compounds, 5.9% hits;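 active means luminescence count or its row- and column-corrected plate score outside the 99.7% band of the plate's sample wells, on either side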
# mHtt clearance – clearance of mutant huntingtin inclusions, primary screen, imaging, HeLa Exon1htt(103Q)mCFP, confocal imaging; inhibition, % at 1.5 µM; 47,000 compounds, 0.42% hits; aggregate imaging; zero = plate's median compound well;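 active means inhibition of aggregate fluorescence above about 70%, also judged a hit by eye on the cell image, limit read from the data, passing the limit was not always enough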;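 further: cells exposed to compound for three days before fixation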
# M1 ag – M1 muscarinic receptor agonists, primary screen, CHO-M1 cells, Fluo-4 calcium, agonist mode. B-score at 10 µM. AID 626, 2007. Muscarinic acetylcholine receptor M1. Fluo-4 calcium fluorescence; stronger effect = higher value. 64,000 compounds, 3% hits;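 active means fluorescence rise, raw or as B-score row- and column-corrected plate score, outside the 99.7% band of its plate's samples, either direction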
# AP complement – alternative complement pathway inhibitors, primary screen, biochemical, ELISA, human serum, orthogonally pooled compounds | LPS-coated ELISA, C3 deposition; tested in compound mixtures | inhibition, % at 5 µM | 62,000 compounds, 0.08% hits;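 active means inhibition above 30% in each of the two pooled mixtures holding the compound, so the lower value exceeds 30%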;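 further: 0% = serum in Mg-EGTA without compound and 100% = EDTA serum blank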
#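 Medium: diluted human serum in Mg2+-EGTA GVB++. Assay system: human serum complement alternative pathway, C3 deposition onto LPS. Also added: Plate-bound LPS. Technique: Anti-C3 ELISA, OD 450 nm. Measure: percent inhibition. Incubation: 1 h at 37 °C. Dosing: 5 µM each compound, pools of ten, 50 µM per pool.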
# An asterisk follows results filed as active; u = inconclusive; x = not tested or not shown.
SMILES,M1 antag,D1 allo mod,mHtt clearance,M1 ag,AP complement
Cc1ccc(CNc2nc3ccccc3s2)s1,0.33,-2.4*,x,-0.43,2
O=C(O)CCc1ccc(-c2ccc(Cl)cc2)n1CC(=O)O,0.18,-3.7*,-39,-0.63,-5
CC(=O)Nc1ccc(SCC(=O)c2cc(C)n(Cc3cccs3)c2C)cc1,0.057,0.06,-10,0.29,27
COc1cc(CCN2C(=O)c3cccc4cccc(c34)C2=O)c(S(=O)(=O)NCCCO)cc1OC,x,x,39,x,x
COc1cccc(C2C(C#N)=C(N)Oc3cc(C)oc(=O)c32)c1OC (centres undefined),-0.43,-0.66,x,0.65,23
c1ccc(/N=C2\N=C(Nc3ccccn3)c3ccccc32)nc1,x,14*,x,x,3
COc1cc2c(cc1OC)C(C)N(C(C)=O)CC2 (centres undefined),x,x,-33,x,x
CCNc1nc2c(c(=O)[nH]c(=O)n2C)n1CC(C)C,-0.6,1.8,x,0.28,10
COc1ccccc1NC(=O)CSc1nc(O)cc(=O)[nH]1,-0.96,-0.47,x,0.18,x
CCOC(=O)c1sc(NC(=O)CSc2nc(-c3ccco3)cc(C(F)(F)F)n2)c(C(=O)OC(C)C)c1C,x,x,-22,x,x
Cc1nc(NC2=NCN(Cc3ccco3)CN2)nc2ccccc12,-2.9*,-0.29,x,-0.055,2
CCOC(=O)N1CCC(NC(=O)c2ccc3c(c2)sc2nc(-c4cccc(OC)c4)cn23)CC1,-1.2,-2.6*,x,1.5,9
O=C(Nc1ccccc1C(=O)NCc1cccnc1)c1ccco1,1.7,x,x,2.6,1
Cc1[nH]n(CCC#N)c(=O)c1CC(=O)N1CCN(c2ccccc2)CC1,0.51,x,11,0.8,6
COC(=O)c1ccccc1NC(=O)/C=C/c1cc(OC)c(OC)c(OC)c1,x,x,2,x,x
COC(=O)c1cn(C(=O)c2cccs2)c2ccccc12,0,0.57,-24,1.5,4
Cn1cnnc1SCc1ccc(C(=O)O)cc1,2.1*,0.33,-9,1.2,10
CC1=NCCN1S(=O)(=O)c1cc(Cl)ccc1Cl,-0.052,0.074,42,0.012,4
Cc1ccc(C(=O)Nc2ncc(Cc3ccccc3)s2)o1,-0.029,-2.8*,x,0.31,4
Cc1nc(Nc2ccncc2)c2oc3ccccc3c2n1,-2.9*,1.1,x,22*,10
N#Cc1ccccc1Cn1cc(C#N)c2ccccc21,x,x,31,x,x
Cc1ccc(C(=O)Nc2nc3ccccc3s2)s1,0.88,-5.8*,x,-0.9,12
N#Cc1ccc(NC(=O)c2cc3cc4c5c(c3oc2=N)CCCN5CCC4)cc1,0.19,0.29,x,166*,7
CCCCN(C(=O)Cn1nnc2ccccc21)C(C(=O)NCCOC)c1cccs1 (centres undefined),x,x,74*,x,x
CC1CCCN(C(=O)CSc2nnc3n(C4CCCC4)c(=O)c4ccccc4n23)C1 (centres undefined),0.9,1.1,16,-0.27,35*
SMILES,M1 antag,D1 allo mod,mHtt clearance,M1 ag,AP complement
COC(=O)c1ccccc1NC(=O)CN(c1ccccc1)S(=O)(=O)N(C)C,1.9*,0.018,x,1.6,x
CC(=O)c1c(C)[nH]c(C(=O)Nc2ccc3c(c2)OCCO3)c1C,-0.83,-2.7*,x,-0.034,9
Cn1c(=O)c2c(nc(N3CCNCC3)n2Cc2cccc3ccccc23)n(C)c1=O,0.15,0.21,x,-0.95,-3
CC(=O)N1C(=O)N(C)C2C1N(C)C(=O)N2C(C)=O (centres undefined),1.4,0.052,x,0.3,13
CC1(C)Oc2ccc3ccc(=O)oc3c2/C(=C/Nc2ccccn2)C1=O,-0.46,-3.6*,x,-0.53,-7
COc1ccccc1CNC(=O)c1cc2c(=O)n(C)c3ccccc3c2n1C,-0.61,0.49,x,0.59,21
CCCCCCCCCCOC(=O)c1csc2nnsc12,x,x,31,x,x
Cn1c(=O)c(C(=O)CSc2nncs2)c(N)n(Cc2ccccc2)c1=O,1,1.6,-56,-1.1,22
CC(=O)NC1CCN(C(=O)N2CCCC2)CC1,-0.088,-1.9,x,1.5,37*
CCC(=O)Nc1cc2nn(-c3ccccc3)nc2cc1Cl,-1.3,-5.4*,x,-0.91,14
O=C(NCC1COc2ccccc2O1)C1CCN(S(=O)(=O)c2cccc3nsnc23)CC1 (centres undefined),0.22,1.3,15,-0.052,-4
CCCN(CC1CC1)S(=O)(=O)c1ccc(-n2cnnn2)c(OC)c1,x,x,-18,x,x
CCOc1ccc(OCc2ccc(C(=O)O)o2)cc1,x,-5.1*,-16,x,7
Cc1cc(NC(=O)c2ccccc2)sc1C,-0.006,-2.9*,0,0.0038,10
Cc1ccc(C(=O)/C=C/Nc2cccc(O)c2)cc1,-0.48,-2.8*,x,-0.037,-2
COC(=O)c1sc2nc(-c3ccco3)ccc2c1N,1,-3.2*,u,-0.33,-8
CCCc1[nH]nc2c1C1(C(=O)N(C(C)C)c3ccccc31)C(C#N)=C(N)O2 (centres undefined),-0.22,2,-48,0.67,7
O=C(CCSCCc1ccccn1)Nc1ccc(Br)cn1,x,x,-18,x,x
CCOC(=O)CNc1c(N2CCN(c3ccccn3)CC2)c(=O)c1=O,1.1*,0.51,x,0.31,11
O=C(Nc1ccc2c(c1)OCCO2)C1CCCN(S(=O)(=O)c2cccnc2)C1 (centres undefined),-0.45,-0.034,x,-0.12,9
CCn1cc(C(=O)NCc2cccs2)c(=O)c2cc(S(=O)(=O)N3CCOCC3)ccc21,-0.31,0.79,x,0.17,12
O=C(c1ccco1)N1CCN(Cc2cccc(F)c2)CC1,-0.12,-0.19,-16,-1.1,-1
Cc1ccc(-c2nnc3c4ccccc4c(C)nn23)cc1S(=O)(=O)N1CCN(C)CC1,-0.36,9.9*,x,2,-1
CCc1cc(=O)oc2cc(OC(C)C(=O)O)c(Cl)cc12 (centres undefined),x,-4.2*,x,x,-6
CC1CCN(CCNC(=O)c2ccc3c(=O)n(CCc4ccccc4)c(=O)[nH]c3c2)CC1,0.17,-1.1,x,-2*,6
SMILES,M1 antag,D1 allo mod,mHtt clearance,M1 ag,AP complement
O=S(=O)(N1CCOCC1)n1c(Cc2ccccc2)nc2ccccc21,0.62,4.4*,25,0.17,4
Cc1cc(C)n(-c2ccc(C(=O)Nc3ccccn3)cc2)n1,0.21,-4.1*,25,-0.8,17
C[N+]1(CC(=O)Nc2ccc(F)cc2)CCN(C(=O)c2ccco2)CC1,x,x,25,x,x
CCOC(=O)c1sc2nc(-c3ccco3)c3c(c2c1N)CC(C)(C)OC3,0.08,4*,x,-1.4,12
Cn1cccc1Cc1nnc(SCC(=O)Nc2ccc3c(c2)OCO3)n1-c1ccc(F)cc1,0.97,-0.17,x,0.21,12
COc1ccc(-n2c(SCC(=O)Nc3nccs3)nc3c(c2=O)SC(C)C3)cc1 (centres undefined),0.82*,x,x,0.017,16
O=C(O)CCCCCNC(=O)CCn1nnc2ccccc2c1=O,1.6*,-0.31,34,0.056,2

# Source: PubChem BioAssay
